Values belong to the compound of their own block, whether it stands above or below them.
Tests used:
[1] = biological target: T1, C-C chemokine receptor type 4 (Homo sapiens) (UniProt P51679); experiment: Antagonist activity at human CCR4 receptor expressed in mouse B300-19 cells assessed as CCL22-induced [35S]GTPgammaS binding at 1 uM; assay type: functional, cell-based
T1 sequence (whole entry): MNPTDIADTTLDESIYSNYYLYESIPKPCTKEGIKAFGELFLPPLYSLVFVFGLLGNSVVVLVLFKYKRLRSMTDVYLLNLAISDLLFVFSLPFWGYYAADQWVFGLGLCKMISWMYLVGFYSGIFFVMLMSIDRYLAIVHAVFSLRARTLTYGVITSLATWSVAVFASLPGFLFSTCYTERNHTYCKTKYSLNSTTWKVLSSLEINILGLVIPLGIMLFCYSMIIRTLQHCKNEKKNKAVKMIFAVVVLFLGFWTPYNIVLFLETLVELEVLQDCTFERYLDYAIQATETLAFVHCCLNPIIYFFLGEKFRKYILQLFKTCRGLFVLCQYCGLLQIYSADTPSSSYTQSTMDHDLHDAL
In short: (§1)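 B300-19 pre-B cell membranes stably expressing human CCR4 (1 µg protein/well), incubated 1.5 h at 25 °C with 150 pM [35S]GTPγS, 2 µM GDP, 3 nM MDC (CCL22), WGA SPA beads, in HEPES-NaOH pH 7.05, NaCl, MgCl2, BSA buffer. Scintillation counting. Percent inhibition from no-compound and no-CCL22 control wells. Duplicate wells, four test concentrations.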

[2] = biological target: T2, C-C chemokine receptor type 4 (Homo sapiens, UniProt P51679); experiment: Antagonist activity at human CCR4 receptor expressed in mouse B300-19 cells assessed as CCL22-induced [35S]GTPgammaS binding; assay type: functional, cell-based; in short: as §1
T2 sequence (P51679 whole entry): T1 sequence (whole entry)

[3] = Antagonist activity at mouse CCR4 receptor expressed in mouse B300-19 cells assessed as CCL22-induced chemotaxis
Mus musculus [4] = experiment: Antiinflammatory activity against oxazolone-induced contact hypersensitivity in BALB/c mouse model of acute dermatitis assessed as inhibition of ear swelling at 30 mg/kg, sc bid; assay type: functional; settings: route subcutaneous
In short: (§2)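 Female BALB/c mice, 7 weeks, n = 5, sensitized with 3% oxazolone in ethanol on the shaved abdomen. Challenged on day 6 with 1% oxazolone on the right ear. Ear thickness gauged 20 h after challenge. Twice-daily dosing was given 30 min before and 8 h after challenge. Single doses were given after challenge only (8 h or 12 h). Percent inhibition of swelling calculated against control and vehicle groups.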

Mus musculus [5] = experiment: Antiinflammatory activity against oxazolone-induced contact hypersensitivity in BALB/c mouse model of acute dermatitis assessed as inhibition of ear swelling at 30 mg/kg, po bid; assay type: functional; in short: as §2
[6] = Antagonist activity at human CCR4 receptor expressed in mouse B300-19 cells assessed as CCL22-induced chemotaxis
[7] = biological target: T3, C-C chemokine receptor type 4 (Mus musculus) (UniProt P51680); experiment: Antagonist activity at mouse CCR4 receptor expressed in mouse B300-19 cells assessed as CCL22-induced chemotaxis at 1 uM; assay type: functional, cell-based
T3 sequence (whole entry): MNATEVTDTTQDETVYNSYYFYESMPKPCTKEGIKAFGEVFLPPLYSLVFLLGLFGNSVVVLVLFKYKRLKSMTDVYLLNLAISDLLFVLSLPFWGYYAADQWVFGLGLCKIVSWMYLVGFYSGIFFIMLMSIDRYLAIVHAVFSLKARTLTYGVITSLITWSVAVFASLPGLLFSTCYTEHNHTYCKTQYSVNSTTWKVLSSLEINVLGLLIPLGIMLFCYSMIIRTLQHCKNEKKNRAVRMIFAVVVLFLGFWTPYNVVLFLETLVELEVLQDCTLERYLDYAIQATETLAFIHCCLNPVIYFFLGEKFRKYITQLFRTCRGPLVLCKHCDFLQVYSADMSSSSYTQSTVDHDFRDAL
In short: (§3)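 Stable CCR4 transfectants of B300-19 cells (human or mouse receptor) at 5 × 10^6 cells/mL in RPMI 1640 with 0.1% BSA, pretreated with test compound. Cells placed above 5-µm polycarbonate filters, with 3 nM human (human CCR4 cells) or 1 nM mouse (mouse CCR4 cells) CCL22 below. Migration for 3 h at 37 °C, 5% CO2. Migrated cells quantified by ATP bioluminescence. Triplicates, four concentrations.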

[8] = biological target: T1, C-C chemokine receptor type 4 (Homo sapiens); experiment: Antagonist activity at human CCR4 receptor expressed in mouse B300-19 cells assessed as CCL22-induced chemotaxis at 1 uM; assay type: functional, cell-based; in short: as §3
Mus musculus [9] = experiment: Antiinflammatory activity against oxazolone-induced contact hypersensitivity in BALB/c mouse model of acute dermatitis assessed as inhibition of ear swelling at 30 mg/kg, sc qd; assay type: functional; settings: route subcutaneous; in short: as §2
Mus musculus [10] = experiment: Antiinflammatory activity against oxazolone-induced contact hypersensitivity in BALB/c mouse model of acute dermatitis assessed as inhibition of ear swelling at 100 mg/kg, po bid; assay type: functional; in short: as §2
Mus musculus [11] = experiment: Antiinflammatory activity against oxazolone-induced contact hypersensitivity in BALB/c mouse model of acute dermatitis assessed as inhibition of ear swelling at 10 mg/kg, po qd; assay type: functional; in short: as §2
Mus musculus [12] = experiment: Antiinflammatory activity against oxazolone-induced contact hypersensitivity in BALB/c mouse model of acute dermatitis assessed as inhibition of ear swelling at 100 mg/kg, po qd; assay type: functional; in short: as §2
Mus musculus [13] = experiment: AUC (0 to 24 hrs) in BALB/c mouse at 30 mg/kg, po administered as single dose; assay type: ADME, organism-based, Plasma; set-up: time < 24 hr, dose 30 mg/kg, route oral; settings: in vivo
[14] = Cmax in BALB/c mouse at 30 mg/kg, po administered as single dose; assay type: ADME, organism-based; set-up: dose 30 mg/kg, route oral; settings: in vivo
[15] = Tmax in BALB/c mouse at 100 mg/kg, po administered as single dose; assay type: ADME, organism-based; set-up: dose 100 mg/kg, route oral; settings: in vivo
Mus musculus [16] = experiment: AUC (0 to 24 hrs) in BALB/c mouse at 100 mg/kg, po administered as single dose; assay type: ADME, organism-based, Plasma; set-up: time < 24 hr, dose 100 mg/kg, route oral; settings: in vivo
Mus musculus [17] = experiment: Antiinflammatory activity against oxazolone-induced contact hypersensitivity in BALB/c mouse model of acute dermatitis assessed as inhibition of ear swelling at 30 mg/kg, po qd; assay type: functional; in short: as §2
[18] = Tmax in BALB/c mouse at 30 mg/kg, po administered as single dose; assay type: ADME, organism-based; set-up: dose 30 mg/kg, route oral; settings: in vivo
[19] = Cmax in BALB/c mouse at 100 mg/kg, po administered as single dose; assay type: ADME, organism-based; set-up: dose 100 mg/kg, route oral; settings: in vivo

inhibition [1]: 40%
SMILES: COc1cc2nc(N3CCC(N4CCCC(CO)C4)CC3)nc(N3CCc4cc(Cl)ccc43)c2cc1OC (stereo not given)

inhibition [1]: 23%
SMILES: COc1cc2nc(N3CCC(N4CCCC(CO)C4)CC3)nc(N(C)CCc3ccc(Cl)cc3)c2cc1OC (stereo not given)

IC50 [2]: 48 nM
SMILES: COc1cc2nc(N3CCC(N4CCCC(O)C4)CC3)nc(Nc3ccc(Cl)cc3)c2cc1OC (stereo not given)

inhibition [1]: 7%
SMILES: COc1cc2nc(N3CCC(N4CCCC(CO)C4)CC3)nc(C(O)c3ccc(Cl)cc3)c2cc1OC (stereo not given)

IC50 [3]: 130 nM
IC50 [6]: 110 nM
SMILES: COc1cc2nc(N3CCC(N4CCCC4)CC3)nc(Nc3ccc(Cl)cc3)c2cc1OC
inhibition in vivo at 30 mg/kg (Mus musculus [4]): 43%
inhibition in vivo at 30 mg/kg (Mus musculus [5]): 2%

SMILES: COc1cc2nc(N3CCC(N4CCCCC4)CC3)nc(NC3CCCCCC3)c2cc1OC
inhibition in vivo at 30 mg/kg (Mus musculus [5]): 2%

inhibition [7]: 50%
IC50 [2]: 100 nM
SMILES: COc1cc2nc(N3CCC(N4CCOC(CO)C4)CC3)nc(Nc3ccc(Cl)cc3)c2cc1OC (stereo not given)

inhibition [8]: 43%
IC50 [2]: 61 nM
SMILES: COc1cc2nc(N3CCC(N4CCCC(CO)C4)CC3)nc(NCCc3ccc(Cl)cc3)c2cc1OC (stereo not given)

IC50 [3]: 130 nM
IC50 [6]: 200 nM
SMILES: COc1cc2nc(N3CCC(N4CCCC4)CC3)nc(NC3CCCCCC3)c2cc1OC
inhibition in vivo at 30 mg/kg (Mus musculus [9]): 39%
inhibition in vivo at 100 mg/kg (Mus musculus [10]): 8%

IC50 [2]: 52 nM
SMILES: COCC1CCCN(C2CCN(c3nc(Nc4ccc(Cl)cc4)c4cc(OC)c(OC)cc4n3)CC2)C1 (stereo not given)

IC50 [2]: 30 nM
SMILES: COc1cc2nc(N3CCC(N4CCCC(CO)C4)CC3)nc(NC3CCCCCC3)c2cc1OC (stereo not given)
inhibition in vivo at 30 mg/kg (Mus musculus [5]): 11%

AUC (Mus musculus [13]): 1010 ng·h/mL
Cmax [14]: 139 ng/mL
Tmax [15]: 2 h
AUC (Mus musculus [16]): 1750 ng·h/mL
IC50 [2]: 19 nM
Tmax [18]: 2 h
Cmax [19]: 262 ng/mL
SMILES: COc1cc2nc(N3CCC(N4CCCC(CO)C4)CC3)nc(Nc3ccc(Cl)cc3)c2cc1OC (stereo not given)
inhibition in vivo at 10 mg/kg (Mus musculus [11]): 13%
inhibition in vivo at 100 mg/kg (Mus musculus [12]): 39%
inhibition in vivo at 30 mg/kg (Mus musculus [9]): 44%
inhibition in vivo at 30 mg/kg (Mus musculus [17]): 17%

inhibition [1]: 42%
SMILES: COc1cc2nc(N3CCC(N4CCCC(CO)C4)CC3)nc(C(=O)c3ccc(Cl)cc3)c2cc1OC (stereo not given)

inhibition [1]: 5%
SMILES: COc1cc2nc(N3CCC(N4CCCC(CO)C4)CC3)nc(NS(=O)(=O)c3ccc(Cl)cc3)c2cc1OC (stereo not given)

inhibition [1]: 11%
SMILES: COc1cc2nc(N3CCC(N4CCCC(CO)C4)CC3)nc(NC(=O)c3ccc(Cl)cc3)c2cc1OC (stereo not given)

inhibition [1]: 4%
SMILES: COc1cc2nc(N3CCC(N4CCCC(CO)C4)CC3)nc(NC3CCOCC3)c2cc1OC (stereo not given)

inhibition [1]: 0%
SMILES: COc1cc2nc(N3CCC(N4CCCC(CO)C4)CC3)nc(NC3CCS(=O)(=O)CC3)c2cc1OC (stereo not given)

IC50 [2]: 180 nM
SMILES: COc1cc2nc(N3CCC(N4CCCC(CO)C4)CC3)nc(NCCCc3ccc(Cl)cc3)c2cc1OC (stereo not given)

IC50 [2]: > 1000 nM
SMILES: COc1cc2nc(N3CCC(N4CCCC(CO)C4)CC3)nc(-c3ccc(Cl)cc3)c2cc1OC (stereo not given)

IC50 [2]: 100 nM
SMILES: COc1cc2nc(N3CCC(N4CCCC(OC)C4)CC3)nc(Nc3ccc(Cl)cc3)c2cc1OC (stereo not given)

IC50 [2]: 87 nM
SMILES: COc1cc2nc(N3CCC(N4CCCC(CO)C4)CC3)nc(NCc3ccc(Cl)cc3)c2cc1OC (stereo not given)

Reference: ChEMBL document CHEMBL1139358, “Potent and orally bioavailable CCR4 antagonists: Synthesis and structure-activity relationship study of 2-aminoquinazolines” (Bioorg Med Chem, 2009)
